Screening data deposited in PubChem BioAssay by several laboratories.
M18AAP inhibitor: blocks P. falciparum M18 aspartyl aminopeptidase | recombinant PfM18AAP, H-Glu-NHMec fluorogenic cleavage | inhibition, % at 7.35 µM | actives 1.2% (n = 290,000) | AID 1822;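 active = inhibition above the campaign mean inhibition over all tested compounds plus 3 SD, cut at about 28% in these data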
core dimer inh: HCV core protein dimerization inhibition; TR-FRET GST/Flag-core106 dimerization, 1536-well; inhibition, % at 5 µM; actives 0.33% (n = 300,000); AID 1899;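 active = inhibition above the mean of all tested compounds plus 3 SD, set per screening campaign, cut at about 45% in these data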
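Assay system: GST-tagged and Flag-tagged HCV core protein residues 1-106 / Times: compound-protein-antibody incubation 4 h at 22.5 °C / Signal: time-resolved FRET, ex 340 nm, em 617 and 671 nm / Evaluation: % inhibition based on acceptor/donor emission ratio / Benchmarks: wells lacking GST-core106 and wells with excess unlabelled core106 / Repeats: singlicate, one well per compound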
NS3 helicase inh: HCV NS3 helicase inhibition; NS3 helicase DNA unwinding, Cy5 molecular beacon fluorescence; actives 0.56% (n = 290,000); AID 1800; inhibition, % at 10.9 µM;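 active = inhibition above the mean of all tested compounds plus 3 SD, set per campaign, cut at about 35% in these data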
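Material: hepatitis C virus NS3 helicase domain fragment enzyme; measured by: Cy5 fluorescence, 0 and 60 min reads; control set: DMSO and thioflavine S; incubation: 60 min unwinding reaction at 25 °C after ATP addition; read-out basis: % inhibition from 60/0 min fluorescence ratio, DMSO 0%, thioflavine S 100%; repeats: singlicate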
ZTA counter: blocks Epstein-Barr virus ZTA, an EBNA-1 counter-screen | P03206 | ZTA-DNA binding, fluorescence polarization | inhibition, % at 11 µM | actives 0.15% (n = 320,000); in the data active = inhibition above about 33%
Target sequence (P03206 whole entry, looked up): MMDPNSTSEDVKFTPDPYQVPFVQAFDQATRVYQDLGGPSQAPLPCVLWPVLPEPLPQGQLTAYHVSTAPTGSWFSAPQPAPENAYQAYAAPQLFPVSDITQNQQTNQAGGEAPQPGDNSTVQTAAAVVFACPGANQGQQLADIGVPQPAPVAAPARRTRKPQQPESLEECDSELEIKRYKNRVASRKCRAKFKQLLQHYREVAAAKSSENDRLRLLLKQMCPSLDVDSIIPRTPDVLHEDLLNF
ALR H2O2 inh: inhibitors of human sulfhydryl oxidase ALR | actives 3.8% (n = 290,000) | inhibition, % (concentration not given with the values) | P55789 | purified ALR, DTT oxidation, H2O2 HRP-luminol luminescence;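 active = mean replicate inhibition above about 79%, with every replicate also reaching it, limit read from the data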
Target sequence (P55789 whole entry, looked up): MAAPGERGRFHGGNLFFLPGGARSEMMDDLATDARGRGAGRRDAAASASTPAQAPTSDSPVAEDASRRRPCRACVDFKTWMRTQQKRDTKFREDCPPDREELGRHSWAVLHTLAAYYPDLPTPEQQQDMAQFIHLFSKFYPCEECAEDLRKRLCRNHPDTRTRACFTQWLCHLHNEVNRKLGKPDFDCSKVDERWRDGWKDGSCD
EBNA-1 inhibitor: blocks EBNA-1 binding to DNA; inhibition, % at 14.8 µM; actives 0.34% (n = 300,000); EBNA-1 DNA binding, fluorescence polarization; in the data active = inhibition above about 28%
Large screens that a line does not name were inactive. An excerpt weighted towards active compounds, which were near 5.2% of everything screened.

CCC(=O)Nc1ccc(C(=O)N/N=C/c2cc(Br)c(OC)cc2OC)cc1	none
CCN(CC(=O)Nc1ccccc1C(F)(F)F)C(=O)CCS(=O)(=O)c1ccc(C)cc1	none (no result: M18AAP inhibitor, NS3 helicase inh)
Cc1cc2nc(-c3cccnc3SCC(=O)NCc3ccco3)[nH]c2cc1C	ALR H2O2 inh 99
CCCCC(=O)NC(=S)Nc1ccc(Cl)c(C(=O)O)c1	none
CCOC(=O)C1=NNC2(c3ccc(C)cc3)C(=O)N(c3ccc(Cl)cc3)C(=O)C12 (stereo not drawn)	none
O=C(Nc1nnc(SCC(=O)N2CCOCC2)s1)C1CC(=O)N(c2ccc(F)cc2)C1 (stereo not drawn)	core dimer inh 53
Cc1nc2cc(C(=O)N3c4ccccc4CC3C)ccc2s1 (stereo not drawn)	none
Cc1cc(OCCCCOc2ccc(S(N)(=O)=O)c(C)c2)ccc1S(N)(=O)=O	none
CC(C)c1ccc(NC2CCCN(C(=O)C3=NN(C)C(=O)CC3)C2)cc1 (stereo not drawn)	ALR H2O2 inh 98
COc1cc(Cl)c(C)cc1Nc1ncccn1	none (no result: ALR H2O2 inh)
COc1ccc(/C=N/Nc2nccnc2Cl)c(OC)c1	none
CC1=NNC(=O)/C1=C\c1cn(-c2ccccc2)nc1-c1ccccc1	M18AAP inhibitor 66
C=C(c1ccc(O)cc1)c1ccc(O)cc1	ALR H2O2 inh 98
Fc1cccc(Cl)c1CNCc1ccccc1Cl	none
CCNc1nc(NCC)n2c(SCC(=O)Nc3ccc(C)cc3Br)nnc2n1	none (no result: M18AAP inhibitor, core dimer inh, NS3 helicase inh, ZTA counter, EBNA-1 inhibitor)
c1ccc(CN2CCN(c3ncnc4c3[nH]c3ccccc34)CC2)cc1	ALR H2O2 inh 95
CN1c2ccccc2C(O)=C(C(=S)Nc2ccc(F)c(Cl)c2)S1(=O)=O	ALR H2O2 inh 96
Cc1cc2n(n1)C(c1ccccc1Cl)Nc1ccccc1-2 (stereo not drawn)	ALR H2O2 inh 98
CCOC(=O)C1CCN(S(=O)(=O)c2cccc(-c3cn4cc(C)ccc4n3)c2)CC1	none
Cc1ccc(-c2nc(NCCCO)c3ccccc3n2)cc1	ALR H2O2 inh 98
COc1ccc(NC(=O)CN(C)C(=O)CCCc2nc3ccccc3c(=O)[nH]2)cc1	none (no result: M18AAP inhibitor, NS3 helicase inh)
CSc1nc(Cl)cc(Nc2ccc(O)cc2)n1	ALR H2O2 inh 99
CCCCCCC(=O)N/N=C/c1ccco1	ALR H2O2 inh 97
O=C(Nn1cnnc1)c1cc2c(s1)CCCC2	M18AAP inhibitor 32
CCN1/C(=C2\C(=O)N(C)C(=S)N2C)C=Cc2ccccc21	none
Cc1ccc(CNS(=O)(=O)c2c(C)[nH]c(C)c2C(=O)N2CCCCC2)cc1	none
N#C/C(=C\c1ccc(F)c(F)c1)C(=O)NC1CCCCC1	ALR H2O2 inh 98
Cc1ccc(C)c(NC(=O)NNS(=O)(=O)c2ccc(C)c(C)c2)c1	ALR H2O2 inh 85
Cc1ccc(Cn2c(C3CCCN3c3nc(C)cs3)nc3cc(C(F)(F)F)ccc32)cc1 (stereo not drawn)	none
COc1ccccc1CNC(=O)COC(=O)c1ccccc1SCC(=O)N1CCCC1	none (no result: M18AAP inhibitor, NS3 helicase inh)
CCc1cc(C(=O)N/N=C/c2ccc(O)cc2)c2ccccc2n1	none
CCc1nnc(NS(=O)(=O)c2ccc(NC(=O)c3ccc(Cl)cc3)cc2)s1	none
O=C(CSc1nc2ccccc2[nH]1)NCc1ccc2c(c1)OCO2	none (no result: ALR H2O2 inh)
COc1ccc(C(=O)NCC(c2cccnc2)N2CCN(c3ccccc3)CC2)cc1OC (stereo not drawn)	ALR H2O2 inh 98.1
Cc1ccccc1-c1nc(CS(=O)CC(=O)NCCc2ccc(Cl)cc2)c(C)o1 (stereo not drawn)	ALR H2O2 inh 98
C=CCn1c(C)cc(C(=O)COC(=O)CCc2cc(OC)c(OC)c(OC)c2)c1C	none (no result: M18AAP inhibitor, core dimer inh, NS3 helicase inh, ZTA counter, EBNA-1 inhibitor)
C=CCOc1c(CNc2ccc3[nH]c(=O)[nH]c3c2)cccc1OC	ALR H2O2 inh 98.8
Cn1nccc1C(=O)Nc1sc2c(c1C#N)CCCC2	none (no result: ALR H2O2 inh)
